Where a chain is given by its changes, count along the chain named.
What was measured:
Assay type in all cases: cell-based
[1] = molecular target: T1, rat P2X2 receptor (rP2X2R) WT (Rattus norvegicus, UniProt P49653)
T1 sequence (P49653 1-472): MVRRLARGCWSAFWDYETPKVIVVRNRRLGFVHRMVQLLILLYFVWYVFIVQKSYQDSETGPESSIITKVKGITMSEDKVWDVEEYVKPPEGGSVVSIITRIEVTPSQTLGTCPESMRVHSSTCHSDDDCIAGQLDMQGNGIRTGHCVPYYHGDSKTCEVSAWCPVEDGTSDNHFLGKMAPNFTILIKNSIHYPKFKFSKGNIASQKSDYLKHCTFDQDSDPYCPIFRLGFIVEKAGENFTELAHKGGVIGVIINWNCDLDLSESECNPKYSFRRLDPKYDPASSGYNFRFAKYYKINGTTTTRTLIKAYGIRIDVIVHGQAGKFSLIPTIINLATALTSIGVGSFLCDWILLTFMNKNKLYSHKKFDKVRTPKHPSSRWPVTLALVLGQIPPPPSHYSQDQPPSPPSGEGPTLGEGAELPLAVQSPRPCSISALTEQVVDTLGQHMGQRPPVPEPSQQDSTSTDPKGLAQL
Method in brief: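 Collagenase-digested Xenopus oocytes were injected with WT rP2X2 mRNA (30 ng) and kept in L-15 at 18°C. Two-electrode voltage clamp was done 1–2 days later at −40 mV in ND96 (pH 7.4). Agonists were freshly dissolved in ND96 at pH 7.4. Responses were normalised to 1 mM ATP current in the same cell, and Hill fits gave EC50 and nH. Relative efficacy is the agonist maximal current versus 1 mM ATP. Results are mean ± SEM, compared by one-way ANOVA with Dunnett's test.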

rP2X2 Lys69Gln = molecular target: T2, rP2X2 Lys69Gln (Rattus norvegicus, UniProt P49653, K69Q); assay: Two-electrode voltage clamp, oocytes expressing rP2X2 Lys69Gln; details: for EC50: EC50, Lys69Gln
T2 sequence (P49653 1-472 K69Q): T1 sequence (P49653 1-472) with K69Q
Method in brief: (§1)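 Mutations were made by site-directed mutagenesis. Xenopus oocytes were injected with rP2X2 mRNA and incubated in L-15 at 18°C. Two-electrode voltage clamp was done 1–2 days later at −40 mV under ND96 perfusion (pH 7.4). ATP concentration-response currents were normalised and fitted to a one-component Hill equation for EC50 and Hill coefficient. Results are mean ± SEM, tested by one-way ANOVA with Dunnett's test against WT.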

rP2X2 Lys188Arg = molecular target: T3, rP2X2 Lys188Arg (Rattus norvegicus, UniProt P49653, K188R); assay: Two-electrode voltage clamp, oocytes expressing rP2X2 Lys188Arg
T3 sequence (P49653 1-472 K188R): T1 sequence (P49653 1-472) with K188R
Method in brief: as §1

rP2X2 Arg290Gln = molecular target: T4, rP2X2 Arg290Gln (Rattus norvegicus, UniProt P49653, R290Q); assay: Two-electrode voltage clamp, oocytes expressing rP2X2 Arg290Gln
T4 sequence (P49653 1-472 R290Q): T1 sequence (P49653 1-472) with R290Q
Method in brief: as §1

rP2X2 Thr184Val = molecular target: T5, rP2X2 Thr184Val (Rattus norvegicus, UniProt P49653, T184V); assay: Two-electrode voltage clamp, oocytes expressing rP2X2 Thr184Val
T5 sequence (P49653 1-472 T184V): T1 sequence (P49653 1-472) with T184V
Method in brief: as §1

Nc1ncnc2c1ncn2[C@@H]1O[C@H](COP(=O)(O)OP(=O)(O)OP(=O)(O)O)[C@@H](O)[C@H]1O [ATP, Adenosine 5′-triphosphate] was tested, and the EC50 [1] was 32 ± 4 µM, the EC50 (rP2X2 Lys69Gln) was over 5 mM and the EC50 (rP2X2 Lys69Gln; mean ± SEM) was 16.6 mM. For the same molecule, the “nH (Hill coefficient)” value (rP2X2 Lys69Gln; Lys69Gln) was 2.4 ± 0.1, the EC50 (rP2X2 Lys188Arg) was 57 ± 8 µM and the EC50 (rP2X2 Arg290Gln) was 4.9 mM. For the same molecule, the EC50 (rP2X2 Thr184Val) was 3.2 mM and the “Fold increase in EC50 (reduction in sensitivity), Thr184Val versus WT” value (rP2X2 Thr184Val; Thr184Val compared with WT) was 100 fold.
